Where “and” joins values, the source holds several entries; their conditions need not be identical. Identical values can stand only once.
Tests used:
Mus musculus [1] = assay: tested for its effect on spermatogenic index 3 days after single oral dose (1 mg/kg); assay type: functional
Procedure, shortened: (§1)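 Male CD-1 (ICR)BR outbred Swiss albino mice, 5/dose, single oral gavage dose (10 mL/kg) on day 0 in acetate buffer pH 5 or Tween-20-based vehicle; killed 72 h later. Testis cross-sections scored histologically on a 0–6 spermatogenic index (Sertoli only to >100 late spermatids/tubule). Reported as % reduction versus vehicle control; Dunnett's one-tailed t-test.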

Mus musculus [2] = assay: Tested for its effect on mouse testes weight 3 days after single oral dose (90 mg/kg); assay type: functional, Testis
Procedure, shortened: (§2)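 CD-1 outbred Swiss albino male mice, 5 per dose, single gavage on day 0 at 10 mL/kg. Vehicle was 0.15 M acetate buffer pH 5, ethanol/Tween-20/water (3:7:90), or 1% Tween-20 in water. CO2 euthanasia 72 h later. Testes weighed and histologically scored (spermatogenic index 0–6). Values are % reduction versus the assay's vehicle control. Positive control was 30 mg/kg of the parent compound. Significance by Dunnett's one-tailed t-test, p < 0.05.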

Mus musculus [3] = assay: tested for its effect on testes weight 3 days after single sub cutaneous dose (10 mg/kg); assay type: functional, Testis
Procedure, shortened: (§3)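 CD-1 male mice, 5/dose, injected subcutaneously once (10 mL/kg) on day 0 in ethanol/Tween-20/water (3:7:90); vehicle and positive controls included. Killed by CO2 after 72 h; testes weighed and sectioned, with histology scored as a 0–6 spermatogenic index. Both read-outs given as % reduction from control; Dunnett's one-tailed t-test.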

Mus musculus [4] = assay: Effect on right testes weight after 1 hr of dosing was observed.; assay type: functional, Testis
Procedure, shortened: (§4)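 Male CD-1 outbred Swiss albino mice, single oral gavage in acetate buffer pH 5 (10 mL/kg), 3, 10 or 30 mg/kg, plus vehicle control. Killed on day 1, 3 or 14 after dosing (times are days, not hours). Testes removed, right and left weighed separately, sectioned for histology and scored on a 0–6 spermatogenic index. Body weight change recorded. Mean ± SEM, n = 5; p < 0.05 versus control.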

Mus musculus [5] = assay: Effect on left testes body weight a single oral dose of 3 mg/kg was given and the change after 1 h of dosing was observed.; assay type: functional, Testis; procedure, shortened: as §4
Mus musculus [6] = assay: Tested for its effect on spermatogenic index 3 days after single sub cutaneous dose (10 mg/kg); assay type: functional
Procedure, shortened: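 Single subcutaneous injection, 10 mL/kg, to male CD-1 mice (5 per dose) in ethanol/Tween-20/water (3:7:90, v/v/v) on day 0. Mice were killed at 72 h; testes were weighed and histology scored for spermatogenic index (0–6). Results are % reduction from the vehicle control, with a 30 mg/kg positive control group. Dunnett's one-tailed t-test.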

Mus musculus [7] = assay: Effect on right testes weight single oral dose of 3 mg/kg was given and the change after 3 hr of dosing was observed.; assay type: functional, Testis; procedure, shortened: as §4
Mus musculus [8] = assay: tested for its effect on mouse testes weight 3 days after single oral dose (3 mg/kg); assay type: functional, Testis
Procedure, shortened: (§5)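 Male CD-1 (ICR)BR outbred Swiss albino mice, 5/dose, given one oral gavage dose (10 mL/kg) on day 0 in 0.15 M acetate buffer pH 5, ethanol/Tween-20/water (3:7:90), or 1% Tween-20 in water; vehicle and positive-control groups in each assay. Killed by CO2 72 h later; testes weighed. Expressed as % reduction versus vehicle control; Dunnett's one-tailed t-test.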

Mus musculus [9] = assay: Tested for its effect on mouse testes weight 3 days after single sub cutaneous dose (5 mg/kg); assay type: functional, Testis
Procedure, shortened: (§6)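 CD-1 outbred Swiss albino male mice, 5 per dose, single subcutaneous injection on day 0 at 10 mL/kg in ethanol/Tween-20/water (3:7:90). Killed 72 h later. Testes weighed and scored for spermatogenic index (0–6). Results are % reduction versus vehicle control. Each assay included a 30 mg/kg positive control. Dunnett's one-tailed t-test, p < 0.05. Oral versus sc route compared by ANOVA.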

Mus musculus [10] = assay: Effect on left testes body weight single oral dose of 10 mg/kg was given and the change after 1 h of dosing was observed.; assay type: functional, Testis; procedure, shortened: as §4
Mus musculus [11] = assay: Effect on right testes weight asingle oral dose of 3 mg/kg was given and the change after 14 hr of dosing was observed.; assay type: functional, Testis; procedure, shortened: as §4
Mus musculus [12] = assay: Effect on spermatogenic index single oral dose of 30 mg/kg was given and the change after 14 hr of dosing was observed; assay type: functional; procedure, shortened: as §4
Mus musculus [13] = assay: Effect on right testes weight single oral dose of 3 mg/kg was given and the change after 1 hr of dosing was observed. Data are given as mean +/- SEM (N=5), P<0.05, compared to control; assay type: functional, Testis; procedure, shortened: as §4
Mus musculus [14] = species on record: Mus musculus; assay: Tested for its effect on spermatogenic index 3 days after single sub cutaneous dose; assay type: functional; procedure, shortened: as §6
Mus musculus [15] = assay: tested for its effect on spermatogenic index 3 days after single sub cutaneous dose (10 mg/kg); assay type: functional; procedure, shortened: as §3
Mus musculus [16] = assay: Tested for its effect on spermatogenic index 3 days after single oral dose (30 mg/kg); assay type: functional; procedure, shortened: as §2
Mus musculus [17] = assay: Effect on right testes weight single oral dose of 30 mg/kg was given and the change after 3 hr of dosing was observed.; assay type: functional, Testis; procedure, shortened: as §4
Mus musculus [18] = assay: Effect on left testes body weight single oral dose of 10 mg/kg was given and the change after 3 hr of dosing was observed.; assay type: functional, Testis; procedure, shortened: as §4
Mus musculus [19] = assay: Effect on right testes weight single oral dose of 30 mg/kg was given and the change after 14 hr of dosing was observed.; assay type: functional, Testis; procedure, shortened: as §4
Mus musculus [20] = assay: Effect on left testes weight single oral dose of 30 mg/kg was given and the change after 1 hr of dosing was observed.; assay type: functional, Testis; procedure, shortened: as §4
Mus musculus [21] = assay: Tested for its effect on mouse testes weight 3 days after single oral dose (1 mg/kg); assay type: functional, Testis; procedure, shortened: as §2
Mus musculus [22] = assay: Tested for its effect on spermatogenic index 3 days after single oral dose (1 mg/kg),; assay type: functional; procedure, shortened: as §2
Mus musculus [23] = assay: Tested for its effect on spermatogenic index 3 days after single oral dose (30 mg/kg),; assay type: functional; procedure, shortened: as §2
Mus musculus [24] = assay: Effect on change in body weight single oral dose of 3 mg/kg was given and the change after 14 hr of dosing was observed.; assay type: functional; procedure, shortened: as §4
Mus musculus [25] = assay: Effect on spermatogenic index single oral dose of 30 mg/kg was given and the change after 3 hr of dosing was observed.; assay type: functional; procedure, shortened: as §4
Mus musculus [26] = assay: Tested for its effect on spermatogenic index 3 days after single oral dose (90 mg/kg),; assay type: functional; procedure, shortened: as §2
Mus musculus [27] = assay: Effect on left testes body weight single oral dose of 3 mg/kg was given and the change after 3 hr of dosing was observed.; assay type: functional, Testis; procedure, shortened: as §4
Mus musculus [28] = assay: Effect on spermatogenic index single oral dose of 3 mg/kg was given and the change after 3 hr of dosing was observed.; assay type: functional; procedure, shortened: as §4
Mus musculus [29] = assay: Effect on right testes weight single oral dose of 30 mg/kg was given and the change after 1 hr of dosing was observed; assay type: functional, Testis; procedure, shortened: as §4
Mus musculus [30] = assay: tested for its effect on spermatogenic index 3 days after single oral dose (30 mg/kg); assay type: functional; procedure, shortened: as §1
Mus musculus [31] = assay: tested for its effect on mouse testes weight 3 days after single oral dose (1 mg/kg); assay type: functional, Testis; procedure, shortened: as §5
Mus musculus [32] = assay: tested for its effect on testes weight 3 days after single oral dose (30 mg/kg); assay type: functional, Testis; procedure, shortened: as §5
Mus musculus [33] = assay: Effect on right spermatogenic index single oral dose of 10 mg/kg was given and the change after 3 hr of dosing was observed.; assay type: functional; procedure, shortened: as §4
Mus musculus [34] = assay: Tested for its effect on mouse testes weight 3 days after single oral dose (10 mg/kg); assay type: functional, Testis; procedure, shortened: as §2
Mus musculus [35] = assay: Tested for its effect on mouse testes weight 3 days after single sub cutaneous dose (30 mg/kg); assay type: functional, Testis; procedure, shortened: as §6
Mus musculus [36] = assay: Effect on spermatogenic index single oral dose of 3 mg/kg was given and the change after 1 hr of dosing was observed.; assay type: functional; procedure, shortened: as §4
Mus musculus [37] = assay: Effect on right testes body weight single oral dose of 10 mg/kg was given and the change after 14 h of dosing was observed.; assay type: functional, Testis; procedure, shortened: as §4

CCN1CC[C@H]2[C@H](c3ccc(C)cc3)c3cc(C)ccc3[C@H]2C1.Cl
Reduction (Mus musculus [1]): 59% | Reduction (Mus musculus [2]): 10% | Reduction (Mus musculus [3]): 12% | Change in body weight (Mus musculus [4]): 3.22 g | Testes weight (Mus musculus [5]): 96.9 mg | Reduction (Mus musculus [6]): 0% and 10% | Testes weight (Mus musculus [7]): 112.6 mg | Reduction (Mus musculus [8]): 13% | Reduction (Mus musculus [9]): 5% | Testes weight (Mus musculus [10]): 88.5 mg | Testes weight (Mus musculus [11]): 126.5 mg | Spermatogenic index (Mus musculus [12]): 1.7 | Testes weight (Mus musculus [13]): 104.9 mg | Reduction (Mus musculus [14]): 0% | Reduction (Mus musculus [15]): 41% | Reduction (Mus musculus [16]): 50% and 39% | Testes weight (Mus musculus [17]): 81 mg | Testes weight (Mus musculus [18]): 107.8 mg | Testes weight (Mus musculus [19]): 49.4 mg and 47.1 mg | Testes weight (Mus musculus [20]): 92.8 mg | Reduction (Mus musculus [21]): 11% | Reduction (Mus musculus [22]): 7% | Reduction (Mus musculus [23]): 9% | Change in body weight (Mus musculus [24]): 3.62 g | Spermatogenic index (Mus musculus [25]): 3 | Reduction (Mus musculus [26]): 5% | Testes weight (Mus musculus [27]): 106.1 mg | Spermatogenic index (Mus musculus [28]): 5.8 | Testes weight (Mus musculus [29]): 93.9 mg | Reduction (Mus musculus [30]): 62% | Reduction (Mus musculus [31]): 25% | Reduction (Mus musculus [32]): 43% | Spermatogenic index (Mus musculus [33]): 3.5 | Reduction (Mus musculus [34]): 10% | Reduction (Mus musculus [35]): 14% | Spermatogenic index (Mus musculus [36]): 6 | Testes weight (Mus musculus [37]): 104.8 mg
